The record followed here is ChEMBL document CHEMBL3632459, “Synthesis and evaluation of aporphine analogs containing C1 allyl isosteres at the h5-HT(2A) receptor” (Bioorg Med Chem Lett, 2015).

Molecules are shown by their SMILES.

The species named for one assay is Homo sapiens. Nature of the assay: Selectivity ratio of Ke(app) for adrenergic alpha1A receptor (unknown origin) to Ke(app) for human 5-HT2A receptor. An outline of the steps: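 Ratio of apparent Ke values from matched FLIPR calcium functional assays at human 5-HT2A and at α1A receptors. Compounds were screened at 10 μM. Ke was taken from the rightward EC50 shift of an 8-point half-log agonist curve (5-HT at 5-HT2A) with one antagonist concentration, Ke = [L]/(DR−1). Values are means of ≥2 triplicate experiments.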

Assay [1] addresses 5-hydroxytryptamine receptor 1A (Homo sapiens) (UniProt P08908). Nature of the assay: Displacement of [3H]-8-OH-DPAT from recombinant human 5-HT1A receptor at 10 uM after […] by Microbeta scintillation counting analysis relative to control.
Assay [2] has as its target 5-hydroxytryptamine receptor 5A (Homo sapiens) (UniProt P47898). Nature of the assay: Displacement of [3H]-LSD from recombinant human 5-HT5A receptor at 10 uM after […] by Microbeta scintillation counting analysis relative to control. Background: Loss of bound radioactivity is the signal in a displacement assay; it reports binding, not function.
Assay [3] concerns the target Alpha-1A adrenergic receptor (Homo sapiens) (UniProt P35348). Nature of the assay: Displacement of [3H]-Prazosin from recombinant human adrenergic alpha1A receptor at 10 uM after […] by Microbeta scintillation counting analysis relative to control.
Assay [4] concerns the target Alpha-1B adrenergic receptor (Homo sapiens) (UniProt P35368). Nature of the assay: Displacement of [3H]-Prazosin from recombinant human adrenergic alpha1B receptor at 10 uM after […] by Microbeta scintillation counting analysis relative to control.
Assay [5] deals with Alpha-1D adrenergic receptor (Homo sapiens) (UniProt P25100). Nature of the assay: Inhibition of recombinant human adrenergic alpha1D receptor at 10 uM after […] by Microbeta scintillation counting analysis relative to control.
Assay [6] concerns the target Beta-1 adrenergic receptor (Homo sapiens) (UniProt P08588). Nature of the assay: Displacement of [3H]-Iodopindolol from recombinant human adrenergic beta1 receptor at 10 uM after […] by Microbeta scintillation counting analysis relative to control.
Assay [7] deals with Beta-2 adrenergic receptor (Homo sapiens) (UniProt P07550). Nature of the assay: Displacement of [3H]-Iodopindolol from recombinant human adrenergic beta2 receptor at 10 uM after […] by Microbeta scintillation counting analysis relative to control.
Sequence of Beta-2 adrenergic receptor (Homo sapiens) (P07550 whole entry, looked up): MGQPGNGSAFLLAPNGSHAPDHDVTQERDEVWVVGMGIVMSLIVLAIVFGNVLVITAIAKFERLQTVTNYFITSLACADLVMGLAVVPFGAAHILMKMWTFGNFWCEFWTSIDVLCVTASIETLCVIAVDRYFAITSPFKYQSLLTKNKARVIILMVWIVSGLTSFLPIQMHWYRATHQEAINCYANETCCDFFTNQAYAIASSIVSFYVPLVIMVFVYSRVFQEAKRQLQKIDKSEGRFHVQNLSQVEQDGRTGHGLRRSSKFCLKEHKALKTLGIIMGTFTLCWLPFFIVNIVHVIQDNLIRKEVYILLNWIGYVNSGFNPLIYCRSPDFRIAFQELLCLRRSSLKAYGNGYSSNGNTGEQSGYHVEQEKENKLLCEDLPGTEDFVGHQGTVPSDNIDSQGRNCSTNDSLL
The target in assay [8] is Beta-3 adrenergic receptor (Homo sapiens) (UniProt P13945). Nature of the assay: Displacement of [3H]-Iodopindolol from recombinant human adrenergic beta3 receptor at 10 uM after […] by Microbeta scintillation counting analysis relative to control.
For a further assay, the species on record is Rattus norvegicus. Nature of the assay: Displacement of [3H]-Flunitrazepam from rat brain Benzodiazepine receptor at 10 uM after […] by Microbeta scintillation counting analysis relative to control.
The target in assay [9] is D(4) dopamine receptor (Homo sapiens) (UniProt P21917). Nature of the assay: Displacement of [3H]-N-methylspiperone from recombinant human dopamine D4 receptor at 10 uM after […] by Microbeta scintillation counting analysis relative to control.
Sequence of D(4) dopamine receptor (Homo sapiens) (P21917 whole entry): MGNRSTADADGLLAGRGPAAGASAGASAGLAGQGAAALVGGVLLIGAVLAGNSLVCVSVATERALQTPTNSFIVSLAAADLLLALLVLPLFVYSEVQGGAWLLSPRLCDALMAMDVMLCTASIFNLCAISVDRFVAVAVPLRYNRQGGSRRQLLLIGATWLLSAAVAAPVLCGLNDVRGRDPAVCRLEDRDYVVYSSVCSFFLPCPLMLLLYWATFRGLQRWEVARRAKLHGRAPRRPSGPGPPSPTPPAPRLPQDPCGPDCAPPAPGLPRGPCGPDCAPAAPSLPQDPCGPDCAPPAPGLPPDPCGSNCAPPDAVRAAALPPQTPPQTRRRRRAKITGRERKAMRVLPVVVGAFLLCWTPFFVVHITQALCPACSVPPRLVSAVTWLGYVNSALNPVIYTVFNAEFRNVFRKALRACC
Assay [10] has as its target D(2) dopamine receptor (Homo sapiens) (UniProt P14416). Nature of the assay: Displacement of [3H]-N-methylspiperone from recombinant human dopamine D2 receptor at 10 uM after […] by Microbeta scintillation counting analysis relative to control.
In assay [11] the target is D(1B) dopamine receptor (Homo sapiens) (UniProt P21918). Nature of the assay: Displacement of [3H]-[…] from recombinant human dopamine D5 receptor at 10 uM after […] by Microbeta scintillation counting analysis relative to control.
Sequence of D(1B) dopamine receptor (Homo sapiens) (P21918 whole entry): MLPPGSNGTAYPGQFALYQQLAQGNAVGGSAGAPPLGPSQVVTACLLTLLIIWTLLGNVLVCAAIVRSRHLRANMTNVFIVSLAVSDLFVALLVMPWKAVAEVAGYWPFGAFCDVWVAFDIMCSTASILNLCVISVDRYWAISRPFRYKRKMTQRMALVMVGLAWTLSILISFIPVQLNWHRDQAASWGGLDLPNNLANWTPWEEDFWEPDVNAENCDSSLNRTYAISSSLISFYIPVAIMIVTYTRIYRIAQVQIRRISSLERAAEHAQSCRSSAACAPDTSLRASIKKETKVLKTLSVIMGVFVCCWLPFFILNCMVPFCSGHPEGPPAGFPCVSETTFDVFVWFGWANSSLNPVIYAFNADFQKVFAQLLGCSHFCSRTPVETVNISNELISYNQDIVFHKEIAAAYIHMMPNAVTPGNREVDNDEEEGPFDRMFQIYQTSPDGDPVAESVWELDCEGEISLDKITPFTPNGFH
Assay [12] has as its target Delta-type opioid receptor (Homo sapiens) (UniProt P41143). Nature of the assay: Displacement of [3H]-DADLE from recombinant human delta opioid receptor at 10 uM after […] by Microbeta scintillation counting analysis relative to control.
Assay [13] has as its target GABA-A receptor; agonist GABA site (Homo sapiens) (UniProt P14867+P47870+P28472+P48169+P34903+P18505+P47869+P31644+Q16445). Nature of the assay: Displacement of [3H]-Muscimol from recombinant human GABAA receptor at 10 uM after […] by Microbeta scintillation counting analysis relative to control. Type of assay: protein-complex assay.
Assay [14] addresses Histamine H1 receptor (Homo sapiens) (UniProt P35367). Nature of the assay: Displacement of [3H]-Pyrilamine from recombinant human histamine H1 receptor at 10 uM after […] by Microbeta scintillation counting analysis relative to control.
In assay [15] the target is Histamine H3 receptor (Homo sapiens) (UniProt Q9Y5N1). Nature of the assay: Displacement of [3H]-alpha-methylhistamine from recombinant human histamine H3 receptor at 10 uM after […] by Microbeta scintillation counting analysis relative to control.
Assay [16] deals with Histamine H4 receptor (Homo sapiens) (UniProt Q9H3N8). Nature of the assay: Displacement of [3H]-Histamine from recombinant human histamine H4 receptor at 10 uM after […] by Microbeta scintillation counting analysis relative to control.
Assay [17] has as its target Kappa-type opioid receptor (Homo sapiens) (UniProt P41145). Nature of the assay: Displacement of [3H]-U69593 from recombinant human kappa opioid receptor at 10 uM after […] by Microbeta scintillation counting analysis relative to control.
In assay [18] the target is Muscarinic acetylcholine receptor M1 (Homo sapiens) (UniProt P11229). Nature of the assay: Displacement of [3H]-QNB from recombinant human muscarinic M1 receptor at 10 uM after […] by Microbeta scintillation counting analysis relative to control.
For assay [19], the target named is Muscarinic acetylcholine receptor M2 (Homo sapiens) (UniProt P08172). Nature of the assay: Displacement of [3H]-QNB from recombinant human muscarinic M2 receptor at 10 uM after […] by Microbeta scintillation counting analysis relative to control.
Assay [20] deals with Muscarinic acetylcholine receptor M3 (Homo sapiens) (UniProt P20309). Nature of the assay: Displacement of [3H]-QNB from recombinant human muscarinic M3 receptor at 10 uM after […] by Microbeta scintillation counting analysis relative to control.
Sequence of Muscarinic acetylcholine receptor M3 (Homo sapiens) (P20309 whole entry, looked up): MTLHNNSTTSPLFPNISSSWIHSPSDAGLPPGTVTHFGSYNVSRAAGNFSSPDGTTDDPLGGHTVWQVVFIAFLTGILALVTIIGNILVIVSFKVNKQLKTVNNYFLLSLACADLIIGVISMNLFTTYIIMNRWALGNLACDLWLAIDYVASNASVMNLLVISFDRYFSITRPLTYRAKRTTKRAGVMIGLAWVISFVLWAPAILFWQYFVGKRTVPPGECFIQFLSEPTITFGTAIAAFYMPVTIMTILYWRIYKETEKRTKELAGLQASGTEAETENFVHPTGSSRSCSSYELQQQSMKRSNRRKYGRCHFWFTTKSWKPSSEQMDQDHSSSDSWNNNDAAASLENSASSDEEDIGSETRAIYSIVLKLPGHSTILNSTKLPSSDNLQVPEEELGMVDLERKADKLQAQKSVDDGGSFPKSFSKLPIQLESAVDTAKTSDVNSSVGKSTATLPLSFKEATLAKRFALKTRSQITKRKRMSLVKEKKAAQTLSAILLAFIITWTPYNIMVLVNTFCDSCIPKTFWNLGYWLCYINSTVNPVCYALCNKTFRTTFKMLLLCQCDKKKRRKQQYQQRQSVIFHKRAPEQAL
Assay [21] deals with Muscarinic acetylcholine receptor M4 (Homo sapiens) (UniProt P08173). Nature of the assay: Displacement of [3H]-QNB from recombinant human muscarinic M4 receptor at 10 uM after […] by Microbeta scintillation counting analysis relative to control.
For assay [22], the target named is Mu-type opioid receptor (Homo sapiens) (UniProt P35372). Nature of the assay: Displacement of [3H]-DAMGO from recombinant human mu opioid receptor at 10 uM after […] by Microbeta scintillation counting analysis relative to control.
The target of assay [23] is Sodium-dependent noradrenaline transporter (Homo sapiens) (UniProt P23975). Nature of the assay: Displacement of [3H]-Nisoxetine from recombinant human NET at 10 uM after […] by Microbeta scintillation counting analysis relative to control.
Sequence of Sodium-dependent noradrenaline transporter (Homo sapiens) (P23975 whole entry): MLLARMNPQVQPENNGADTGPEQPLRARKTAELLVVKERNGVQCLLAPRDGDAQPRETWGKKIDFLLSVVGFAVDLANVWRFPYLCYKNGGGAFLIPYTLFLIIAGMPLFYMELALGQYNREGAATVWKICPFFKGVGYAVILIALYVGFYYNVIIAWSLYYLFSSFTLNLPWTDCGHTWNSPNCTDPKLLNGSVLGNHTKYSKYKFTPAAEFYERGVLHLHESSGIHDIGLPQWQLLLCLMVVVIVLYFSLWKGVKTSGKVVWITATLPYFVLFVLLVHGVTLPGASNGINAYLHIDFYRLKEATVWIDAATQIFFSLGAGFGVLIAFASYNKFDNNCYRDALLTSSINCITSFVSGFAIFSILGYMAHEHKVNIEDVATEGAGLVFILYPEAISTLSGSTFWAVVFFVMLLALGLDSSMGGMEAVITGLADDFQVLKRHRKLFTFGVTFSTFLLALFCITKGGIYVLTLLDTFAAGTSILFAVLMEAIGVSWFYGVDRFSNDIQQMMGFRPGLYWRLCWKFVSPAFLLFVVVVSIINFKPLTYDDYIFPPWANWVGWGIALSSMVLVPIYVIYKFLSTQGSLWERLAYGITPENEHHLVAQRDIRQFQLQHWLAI
In assay [24] the target is Sodium-dependent serotonin transporter (Homo sapiens) (UniProt P31645). Nature of the assay: Displacement of [3H]-Citalopram from recombinant human SERT at 10 uM after […] by Microbeta scintillation counting analysis relative to control.
The target in assay [25] is 5-hydroxytryptamine receptor 1B (Homo sapiens, UniProt P28222). Nature of the assay: Displacement of [3H]-[…] from recombinant human 5-HT1B receptor after […] by Microbeta scintillation counting analysis.
Sequence of 5-hydroxytryptamine receptor 1B (P28222 whole entry): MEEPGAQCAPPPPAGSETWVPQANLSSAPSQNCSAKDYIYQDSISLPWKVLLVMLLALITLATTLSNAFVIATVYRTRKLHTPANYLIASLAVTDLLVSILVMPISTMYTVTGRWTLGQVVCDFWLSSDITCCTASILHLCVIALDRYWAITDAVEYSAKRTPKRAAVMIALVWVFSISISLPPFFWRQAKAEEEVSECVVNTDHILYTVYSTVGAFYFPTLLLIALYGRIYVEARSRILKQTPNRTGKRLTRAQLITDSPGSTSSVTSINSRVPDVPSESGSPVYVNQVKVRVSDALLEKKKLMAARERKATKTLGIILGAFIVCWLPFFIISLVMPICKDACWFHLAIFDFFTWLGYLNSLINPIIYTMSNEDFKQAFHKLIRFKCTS
The target of assay [26] is 5-hydroxytryptamine receptor 1D (Homo sapiens, UniProt P28221). Nature of the assay: Displacement of [3H]-[…] from recombinant human 5-HT1D receptor after […] by Microbeta scintillation counting analysis.
In assay [27] the target is 5-hydroxytryptamine receptor 1E (Homo sapiens, UniProt P28566). Nature of the assay: Displacement of [3H]-5-HT from recombinant human 5-HT1E receptor after […] by Microbeta scintillation counting analysis.
Assay [28] concerns the target 5-hydroxytryptamine receptor 2B (Homo sapiens, UniProt P41595). Nature of the assay: Displacement of [3H]-LSD from recombinant human 5-HT2B receptor after […] by Microbeta scintillation counting analysis.
Assay [29] concerns the target 5-hydroxytryptamine receptor 3A (Homo sapiens, UniProt P46098). Nature of the assay: Displacement of [3H]-LY278584 from recombinant human 5-HT3 receptor after […] by Microbeta scintillation counting analysis.
The target of assay [30] is 5-hydroxytryptamine receptor 7 (Homo sapiens, UniProt P34969). Nature of the assay: Displacement of [3H]-LSD from recombinant human 5-HT7 receptor after […] by Microbeta scintillation counting analysis.
Sequence of 5-hydroxytryptamine receptor 7 (P34969 whole entry): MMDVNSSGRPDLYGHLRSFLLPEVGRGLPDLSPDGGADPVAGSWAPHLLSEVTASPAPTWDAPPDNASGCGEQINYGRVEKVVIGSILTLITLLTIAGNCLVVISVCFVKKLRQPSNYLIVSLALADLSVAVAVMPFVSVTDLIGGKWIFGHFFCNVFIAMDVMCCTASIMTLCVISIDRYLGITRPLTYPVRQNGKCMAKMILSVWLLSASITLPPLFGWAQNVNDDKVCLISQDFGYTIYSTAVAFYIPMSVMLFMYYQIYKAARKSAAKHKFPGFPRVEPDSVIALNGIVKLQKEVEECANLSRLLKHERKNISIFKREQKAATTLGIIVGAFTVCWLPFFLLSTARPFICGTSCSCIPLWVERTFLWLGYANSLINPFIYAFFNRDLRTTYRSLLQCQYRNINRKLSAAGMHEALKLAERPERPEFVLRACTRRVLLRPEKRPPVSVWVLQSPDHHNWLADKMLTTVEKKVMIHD
In assay [31] the target is Alpha-2B adrenergic receptor (Homo sapiens, UniProt P18089). Nature of the assay: Displacement of [3H]-Clonidine from recombinant human adrenergic alpha2B receptor after […] by Microbeta scintillation counting analysis.
The target of assay [32] is Alpha-2C adrenergic receptor (Homo sapiens, UniProt P18825). Nature of the assay: Displacement of [3H]-Clonidine from recombinant human adrenergic alpha2C receptor after […] by Microbeta scintillation counting analysis.
The target in a further assay is D(1A) dopamine receptor (Homo sapiens, UniProt P21728). Nature of the assay: Displacement of [3H]-[…] from recombinant human dopamine D1 receptor after […] by Microbeta scintillation counting analysis.
Sequence of D(1A) dopamine receptor (P21728 whole entry): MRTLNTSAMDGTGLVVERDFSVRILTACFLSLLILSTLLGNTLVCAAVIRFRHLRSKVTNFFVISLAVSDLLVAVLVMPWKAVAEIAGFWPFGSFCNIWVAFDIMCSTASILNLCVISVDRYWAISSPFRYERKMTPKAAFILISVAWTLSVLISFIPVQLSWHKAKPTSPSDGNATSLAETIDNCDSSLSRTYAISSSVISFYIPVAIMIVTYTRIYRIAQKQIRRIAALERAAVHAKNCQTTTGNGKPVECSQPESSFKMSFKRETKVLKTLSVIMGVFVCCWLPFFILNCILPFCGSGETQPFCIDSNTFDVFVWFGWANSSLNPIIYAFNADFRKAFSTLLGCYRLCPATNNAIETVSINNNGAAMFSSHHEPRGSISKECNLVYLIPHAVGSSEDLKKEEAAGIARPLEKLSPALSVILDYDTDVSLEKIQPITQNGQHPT
A further assay has as its target D(3) dopamine receptor (Homo sapiens, UniProt P35462). Nature of the assay: Displacement of [3H]-N-methylspiperone from recombinant human dopamine D3 receptor after […] by Microbeta scintillation counting analysis.
A further assay addresses Histamine H2 receptor (Homo sapiens, UniProt P25021). Nature of the assay: Displacement of [3H]-Tiotidine from recombinant human histamine H2 receptor after […] by Microbeta scintillation counting analysis.
In assay [33] the target is Muscarinic acetylcholine receptor M5 (Homo sapiens, UniProt P08912). Nature of the assay: Displacement of [3H]-Tiotidine from recombinant human muscarinic M5 receptor after […] by Microbeta scintillation counting analysis.
Another assay deals with Translocator protein (Homo sapiens, UniProt P30536). Nature of the assay: Displacement of [3H]-PK11195 from recombinant human PBR after […] by Microbeta scintillation counting analysis.
Sequence of Translocator protein (P30536 whole entry): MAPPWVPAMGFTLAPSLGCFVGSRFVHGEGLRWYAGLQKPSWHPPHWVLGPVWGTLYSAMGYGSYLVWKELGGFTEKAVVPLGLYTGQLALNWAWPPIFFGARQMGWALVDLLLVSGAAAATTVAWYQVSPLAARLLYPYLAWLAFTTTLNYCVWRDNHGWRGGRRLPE
For a further assay, the target named is Sigma 2 receptor. Nature of the assay: Displacement of [3H]-DTG from recombinant human sigma-2 receptor after […] by Microbeta scintillation counting analysis.

Sequence of D(3) dopamine receptor (P35462 whole entry): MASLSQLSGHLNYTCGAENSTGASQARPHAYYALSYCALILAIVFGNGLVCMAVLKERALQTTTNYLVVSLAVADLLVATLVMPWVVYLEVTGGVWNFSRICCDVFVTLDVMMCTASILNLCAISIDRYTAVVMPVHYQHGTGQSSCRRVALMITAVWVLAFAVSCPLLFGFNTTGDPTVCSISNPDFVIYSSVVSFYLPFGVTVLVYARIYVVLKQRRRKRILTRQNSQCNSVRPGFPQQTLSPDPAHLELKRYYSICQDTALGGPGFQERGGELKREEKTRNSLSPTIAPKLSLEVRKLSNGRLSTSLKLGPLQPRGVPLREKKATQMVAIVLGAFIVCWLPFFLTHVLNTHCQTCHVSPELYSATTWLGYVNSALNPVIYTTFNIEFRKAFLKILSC
Sequence of Histamine H2 receptor (P25021 whole entry): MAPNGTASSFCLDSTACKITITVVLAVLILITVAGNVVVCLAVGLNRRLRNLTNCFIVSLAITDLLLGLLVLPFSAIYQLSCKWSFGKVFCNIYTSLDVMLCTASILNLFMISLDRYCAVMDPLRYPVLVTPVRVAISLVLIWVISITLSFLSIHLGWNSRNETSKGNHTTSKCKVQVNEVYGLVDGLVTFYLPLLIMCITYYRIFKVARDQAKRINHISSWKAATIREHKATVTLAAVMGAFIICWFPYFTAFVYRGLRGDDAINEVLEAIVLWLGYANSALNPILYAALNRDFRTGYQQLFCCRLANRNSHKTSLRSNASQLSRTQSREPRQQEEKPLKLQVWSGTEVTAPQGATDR

Take `COc1cc2c3c(c1OCc1ccc(Br)cc1)-c1cc4c(cc1CC3N(C)CC2)OCO4` (stereo unspecified): the Ratio Ke in the assay listed under Homo sapiens is > 1090. Besides, the inhibition in assay [1], in assay [2], in assay [3], in assay [4], in assay [5] and in [6] was < 50% each time. For the same molecule, the inhibition (in [7]; in assay [8]; in the assay listed under Rattus norvegicus; in assay [9]; in assay [10]; in [11]) was < 50% throughout. Moreover, the inhibition in assay [12], in assay [13], in assay [14], in [15], in assay [16] and in assay [17] was < 50% each time. Also, the inhibition in assay [18], in [19], in assay [20], in assay [21], in assay [22] and in assay [23] was < 50% in each case. Moreover, in [24], the inhibition (as a rule, the share of the control response that was lost under treatment) is < 50%. The inhibition constant (Ki) in assay [25], in assay [26], in [27], in assay [28], in [29] and in [30] was > 0.9 µM each time. Besides, the inhibitory constant (Ki) (in assay [31]; in assay [32]; at D(1A) dopamine receptor; at D(3) dopamine receptor; at Histamine H2 receptor; in assay [33]) was > 0.9 µM throughout. The figures for the Ki on Translocator protein and at Sigma 2 receptor were > 0.9 µM and > 0.3 µM, respectively.
Take `COc1cc2c3c(c1OCCOC(C)=O)-c1cc4c(cc1CC3N(C)CC2)OCO4` (stereo unspecified): in the assay filed under Homo sapiens, the Ratio Ke stood at 0.3.
